CYP2C9 inh – blockers of cytochrome P450 2C9 activity – biochemical, luminescence, ADME assay, primary screen; hit rate 20% among 96,000; CYP2C9 Supersomes, luciferin-H conversion; P11712; inhibition, % at 5 µM;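 active = blocking of liver enzyme CYP2C9 beyond about 50% at 5 µM, limit read from the data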
CYP2C9 activ – human CYP2C9 activators, primary screen, biochemical, luminescence; recombinant CYP2C9, luciferin-H conversion; stronger effect = higher value; factor 1 = untreated enzyme, 0 = blocked; activation factor at 5 µM; hit rate 1.4% among 96,000; AID 1024, 2008;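 active = activation factor of 2 or more for CYP2C9 at a 5 µM dose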;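 also: 0 = sulfaphenazole-blocked wells and 1 = vehicle-only wells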
CYP2C19 inh – blockers of cytochrome P450 2C19 activity – biochemical, luminescence, ADME assay, primary screen | P33261 | CYP2C19 Supersomes, luciferin-H EGE luminescence, 30 min | inhibition, % at 5 µM | hit rate 21% among 96,000 | AID 778, 2007;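 active = CYP2C19 inhibition above a set limit at 5 µM in the primary screen, cut at about 50% in these data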;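 also: plate controls were negative control wells for no effect and 2.5 mM tranylcypromine positive control for full effect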
Target sequence (P33261 whole entry, looked up): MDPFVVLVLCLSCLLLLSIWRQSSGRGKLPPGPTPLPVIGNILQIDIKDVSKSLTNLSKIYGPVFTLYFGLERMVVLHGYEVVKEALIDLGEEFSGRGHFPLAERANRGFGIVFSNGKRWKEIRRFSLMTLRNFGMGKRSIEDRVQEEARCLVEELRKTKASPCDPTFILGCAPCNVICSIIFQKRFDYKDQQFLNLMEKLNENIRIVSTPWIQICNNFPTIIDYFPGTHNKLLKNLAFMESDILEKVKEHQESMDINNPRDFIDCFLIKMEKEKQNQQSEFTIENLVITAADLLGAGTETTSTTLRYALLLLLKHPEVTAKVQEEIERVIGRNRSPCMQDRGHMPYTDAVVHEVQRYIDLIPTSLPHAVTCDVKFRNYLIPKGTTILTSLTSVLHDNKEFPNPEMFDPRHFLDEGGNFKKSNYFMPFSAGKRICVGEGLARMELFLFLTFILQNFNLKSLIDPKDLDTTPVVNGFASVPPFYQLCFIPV
CYP2C19 activ – human CYP2C19 activators, primary screen, biochemical, luminescence | Cytochrome P450 2C19 (Homo sapiens), P33261 | recombinant CYP2C19, luciferin-H EGE luminescence; stronger effect = higher value; 0 = fully inhibited enzyme, 1 = untreated enzyme | activation factor at 5 µM | 96,000 tested, under 10 active | AID 1025, 2008;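 active = activation factor of at least 2 at 5 µM in the primary screen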;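 also: 0 = wells with 2.5 mM tranylcypromine and 1 = vehicle-only wells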
Ecoli tolC – growth inhibitors of E. coli tolC mutant, primary screen, strain BW25113 ΔtolC::kan, 384-well | OD615 | growth inhibition, % at 10 µM (by protocol) | hit rate 2.2% among 65,000 | AID 573, 2007;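 active = growth inhibition at or above a cutoff equal to the mean over every tested compound plus 3 SD, cut at about 60% in these data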;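 also: growth measured after 20 h incubation at 37 °C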
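Test system – E. coli BW25113 ΔtolC::kan, tolC deletion mutant strain · Detection – OD at 615 nm · Buffer or medium – LB with kanamycin 50 µg/mL · Times – 20 h compound exposure of bacteria at 37 °C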
Ecoli WT expand – growth inhibitors of wild-type E. coli, primary screen, strain BW25113, expanded library, OD600. OD600 absorbance. growth inhibition, % at 100 µM. hit rate 0.15% among 98,000;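 active = growth inhibition above about 50% at one test dose, limit read from the data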;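 also: growth measured after 20 h incubation at 37 °C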
Starred values were filed as active, the others as inactive; / = not tested or not shown. Most compounds without a hit are left out; they make up all but 29% or so of the library.

SMILES | CYP2C9 inh | CYP2C9 activ | CYP2C19 inh | CYP2C19 activ | Ecoli tolC | Ecoli WT expand
CN(C1=C(N2CCCCC2)C(=O)c2ccccc2C1=O)c1ccccc1 | 90.0* | 0.1 | 94.7* | 0.1 | / | -19.0
COc1cc2nc(CN3CCN(c4ncc(C(F)(F)F)cc4Cl)CC3)[nH]c(=O)c2cc1OC | 14.8 | 0.9 | 15.1 | 0.8 | 14.9 | /
O=C(OC(C(=O)NCC1CCCO1)c1ccccc1F)c1ccco1 (stereo unspecified) | 6.3 | 0.9 | 6.7 | 0.9 | -27.2 | -1.0
CC(C)NC(=O)C1CCCN(c2nnc(-n3cccc3)s2)C1 (stereo unspecified) | 22.3 | 0.8 | 52.8* | 0.5 | -10.2 | -2.0
O=C(Cc1c(F)cccc1Cl)Nc1ccncc1 | 70.6* | 0.3 | 81.5* | 0.2 | -2.9 | 10.0
Cc1c(C(=O)N2CCCc3ccccc32)oc2ccc(S(=O)(=O)N3CCOCC3)cc12 | 85.1* | 0.1 | 96.0* | 0 | 3.3 | -4.0
CCOC(=O)c1c(-c2ccncc2)csc1N | 66.4* | 0.3 | 49.4 | 0.5 | 11.1 | 0.0
COc1cc(/C=c2\sc3nc(-c4ccncc4)nn3c2=O)ccc1OC(C)=O | 76.2* | 0.2 | 59.9* | 0.4 | 5.9 | 4.0
CCC(=O)N1CCN(c2ccccc2NC(=O)c2cccc(C)c2)CC1 | 71.2* | 0.3 | 76.9* | 0.2 | -8.1 | -2.0
O=C(Nc1nc(-c2cc(Cl)sc2Cl)cs1)c1ccccc1 | 32.3 | 0.7 | 25.7 | 0.7 | / | -6.0
COc1ccc(C2=CC(c3ccc(F)cc3)n3nnnc3N2)cc1 (stereo unspecified) | 92.8* | 0.1 | 51.6* | 0.5 | -19.2 | -4.0
Cc1cc2c(ccc3[nH]onc32)n1 | -24.7 | 1.2 | 25.5 | 0.7 | 6.9 | 27.0
COc1ccc(-n2nc(C(=O)NCC(=O)NCc3ccco3)c3ccccc3c2=O)cc1Cl | 36.5 | 0.6 | -1.6 | 1 | -3.5 | -3.0
CC1(C)CC(=O)C2=C(C1)OC(N)=C(C#N)C2C#Cc1ccccc1 (stereo unspecified) | 69.3* | 0.3 | 15.3 | 0.8 | -15.2 | 8.0
COc1cc(NC(=O)CN(C)S(=O)(=O)c2ccc(C)cc2)cc(OC)c1 | -77.3 | 1.8 | 82.3* | 0.2 | 19.6 | -7.0
O=S(=O)(NC1CC1)c1ccc(S(=O)(=O)N2CCc3ccccc32)cc1 | 81.8* | 0.2 | 72.4* | 0.3 | -15.3 | -14.0
CSc1oc(-c2ccco2)nc1S(=O)(=O)c1ccccc1 | -192.7 | 2.9* | 26.7 | 0.7 | 8.5 | -8.0
Cc1ccc(NCc2cccnc2)cc1 | 37.9 | 0.6 | 53.9* | 0.5 | / | 10.0
CCCNC(=S)Nc1ccc2nc(-c3ccccn3)c(-c3ccccn3)nc2c1 | 31.8 | 0.7 | 22.3 | 0.8 | / | 0.0
COc1ccc2c(c1)-c1ccccc1S(=O)(=O)N2C | 19.6 | 0.8 | 27.9 | 0.7 | / | 7.0
CC(Oc1ccccc1)C(=O)OCC(=O)NC(=O)NCc1ccco1 (stereo unspecified) | 52.3* | 0.5 | 9.6 | 0.9 | -3.5 | 0.0
CCn1c(SCC(=O)Nc2sc3c(c2C#N)CCCC3)nnc1-c1ccco1 | 55.1* | 0.4 | 14.8 | 0.9 | / | -9.0
COc1cc(OC)cc(C(=O)NN2CCCCC2)c1 | -15.4 | 1.2 | -9.1 | 1.1 | / | 0.0
COc1ccc(-n2cnnc2SCC(=O)NC2CCS(=O)(=O)C2)cc1 (stereo unspecified) | -23.3 | 1.2 | -18.4 | 1.2 | / | 2.0
CCc1ccc2oc(-c3cc(N)cc(C)c3O)nc2c1 | 93.7* | 0.1 | 95.1* | 0 | 20.8 | -3.0
SMILES | CYP2C9 inh | CYP2C9 activ | CYP2C19 inh | CYP2C19 activ | Ecoli tolC | Ecoli WT expand
O=C(Nc1ccccc1Cl)N1CCn2c(nc3ccccc32)C1 | 22.3 | 0.8 | 52.1* | 0.5 | / | 4.0
O=C1OC(OC2CCCCC2)(c2ccccc2)c2ccccc21 (stereo unspecified) | 26.0 | 0.7 | 8.8 | 0.9 | / | -5.0
Cc1nc2sc(C(c3cccc(F)c3)N3CCCC(C)C3)c(O)n2n1 (stereo unspecified) | -21.1 | 1.2 | 11.7 | 0.9 | -6.8 | -4.0
CN(C)S(=O)(=O)c1ccc2c(c1)c(=O)c(C(=O)N1CCN(c3ccccn3)CC1)cn2C | -0.9 | 1 | -10.0 | 1.1 | -4.9 | 4.0
Cn1c(=O)c2c(ncn2CC(=O)NCc2cccnc2)n(C)c1=O | 10.0 | 0.9 | -3.7 | 1 | -7.5 | -1.0
Cc1ccc(CN(c2ccc(C(=O)Nc3cccnc3)cc2)S(C)(=O)=O)cc1 | 73.8* | 0.3 | 90.6* | 0.1 | / | -10.0
Cc1onc(-c2c(Cl)cccc2Cl)c1C(=O)NCCN1CCOCC1 | -10.2 | 1.1 | -7.0 | 1.1 | -22.9 | -5.0
CCOC(=O)C1=C(C)Nc2nc(SCC)nn2C1c1ccc(OC)cc1 (stereo unspecified) | -19.2 | 1.2 | 10.5 | 0.9 | / | -5.0
CC(=O)CSc1nc2ccccc2s1 | -12.7 | 1.1 | 11.0 | 0.9 | / | 6.0
CCC(=O)Nc1cc(C)c(NC(=O)c2ccco2)cn1 | -8.4 | 1.1 | 4.9 | 1 | -4.9 | 7.0
CN(C)c1ccc(NC(=O)CSCc2nc3c(nnn3Cc3ccc(F)cc3)c(=O)[nH]2)cc1 | 59.4* | 0.4 | 44.1 | 0.6 | 10.0 | -4.0
O=C(CSc1ccc2nnc(-c3ccc(Cl)cc3)n2n1)N1CCc2ccccc21 | 85.1* | 0.1 | -13.2 | 1.1 | / | 2.0
O=C(NCCN1CCN(c2ccccc2)CC1)C1CCN(S(=O)(=O)c2cccs2)CC1 | 14.7 | 0.9 | 11.5 | 0.9 | 0.0 | 4.0
COC(=O)C(C(=O)Nc1cc(C)on1)C1CCCCCC1 (stereo unspecified) | 52.3* | 0.5 | 64.0* | 0.4 | -0.6 | 1.0
Cc1oc2c(c1C(=O)c1ccc(Cl)cc1)C(=O)C(=O)c1ccccc1-2 | 22.2 | 0.8 | 28.0 | 0.7 | / | 1.0
O=C(Cn1nc(Cc2ccncc2)c2ccccc2c1=O)N1CCc2ccccc2C1 | 79.7* | 0.2 | 88.5* | 0.1 | 5.1 | 0.0
CCOC(=O)C(C(=O)Nc1ccc(C)cc1)C1CCCCC1 (stereo unspecified) | 56.3* | 0.4 | 79.3* | 0.2 | / | -2.0
O=C(NC1CCCCC1)N(Cc1ccccc1)Cc1ccco1 | 20.1 | 0.8 | 7.6 | 0.9 | 23.1 | 1.0
O=C(CCCC(=O)N(CC(=O)NC1CCCC1)C1CCCC1)Nc1ccccn1 | 14.6 | 0.9 | 32.2 | 0.7 | -14.9 | -3.0
O=c1c2ccccc2nc(SCc2cc(=O)n3ccsc3n2)n1CCCO | 38.3 | 0.6 | 24.9 | 0.8 | / | 5.0
c1cncc(CNc2ccc3c(c2)OCO3)c1 | 83.2* | 0.2 | 88.6* | 0.1 | / | 13.0
CCN1CCN(C(=O)c2ccc3c(c2)N(Cc2ccc(F)cc2)C(=O)c2ccccc2S3=O)CC1 (stereo unspecified) | / | / | / | / | 3.3 | 10.0
COc1ccccc1N1CCN(C(c2cccs2)C(C)NC(=O)c2cccs2)CC1 (stereo unspecified) | / | / | / | / | 47.7 | /
O=C1CC(C(=O)Nc2ccc(O)c(C(=O)O)c2)C(c2ccccc2)O1 (stereo unspecified) | 29.3 | 0.7 | -14.7 | 1.1 | -3.6 | 1.0

Screens deposited in PubChem by several laboratories.
